This is an account of results in ChEMBL document CHEMBL1799999, “N-benzoylated phenoxazines and phenothiazines: synthesis, antiproliferative activity, and inhibition of tubulin polymerization” (J Med Chem, 2011).

Activity calls are given as the source filed them. The calls are words filed in the database; no cut-off is given here.

One series has as its system COLO 205. Put plainly: Antiproliferative activity against human COLO205 cells after 48 hrs by alamar blue assay. The format is functional, cell-based. The following applies: COLO 205, 48 h. The method, boiled down:
(§1)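 Cells seeded in growth medium and grown 24 h at 37 °C/5% CO2. 10 mM DMSO stocks diluted in half-log steps into medium, final DMSO 0.316%. After 45 h of compound exposure, AlamarBlue (resazurin) added for a further 3 h, giving 48 h total. Fluorescence read at 590 nm against untreated and cell-free blanks. At least two replicates; IC50 by nonlinear regression.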
In general terms: The colour change of resazurin is a common sign of viable cells or microbes.

Another series deals with DLD-1. Put plainly: Antiproliferative activity against human DLD1 cells after 48 hrs by alamar blue assay. Conditions: DLD-1, 48 h. The format is functional, cell-based. The method, boiled down: as §1
For another series, the system named is BT-549. Put plainly: Antiproliferative activity against human BT549 cells after 48 hrs by alamar blue assay. The format is functional, cell-based. Conditions: BT-549, 48 h. The method, boiled down:
as §1

A further series concerns NCI-H460. Put plainly: Antiproliferative activity against human NCI-H460 cells after 48 hrs by alamar blue assay. The format is functional, cell-based. Conditions: NCI-H460, 48 h. In short, it runs like this:
as §1

In series [1] the test system is K562. Nature of the series: Cell cycle arrest in human K562 cells assessed as accumulation at G2/M phase at 0.003 to. 1 ug/ml after 24 hrs by flow cytometric analysis. The format is functional, cell-based. The method, boiled down:
(§2)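 K562 cells (2 × 10^5/mL) exposed to graded concentrations for 24 h at 37 °C; vehicle DMSO/MeOH 1:1. Washed in PBS, fixed in ice-cold 70% ethanol, stained 30 min with propidium iodide 0.02 mg/mL plus RNase 0.2 mg/mL. DNA content read by flow cytometry with 488 nm excitation; G2/M fraction scored.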
For orientation: A flow cytometer gives signals particle by particle.

In the next series the test system is SW480. Nature of the series: Antiproliferative activity against human SW480 cells after 48 hrs by alamar blue assay. The following applies: SW480, 48 h. The format is functional, cell-based. In short, it runs like this:
as §1

The subject of a further series is Potorous tridactylus. Put plainly: Inhibition of tubulin polymerization in Potorous tridactylus Ptk2 cells assessed as destruction of microtubule network at 5 uM after 1 hr by immunofluorescence assay. The method, boiled down:
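PtK2 cells exposed 1 h to 5 μM compound in RPMI medium with 2% DMSO; solvent-only controls. Microtubules labelled with Cy3-anti-tubulin antibody and examined by immunofluorescence microscopy.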

A further series has as its system SK-OV-3. Nature of the series: Antiproliferative activity against human SKOV3 cells after 48 hrs by alamar blue assay. The format is functional, cell-based. Conditions: SK-OV-3, 48 h. In short, it runs like this: as §1
A further series is described as follows: cells. Conditions: Homo sapiens, 451Lu, 48 h.
For the next series, the target named is Tubulin (Sus scrofa, UniProt P02554+P02550). Nature of the series: Inhibition of pig tubulin polymerization determined after 45 mins at 37 degC by turbidimetric analysis. The format is protein assay. In short, it runs like this: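 Microtubule protein (80–90% tubulin with MAPs) from porcine brain, isolated by two cold/warm cycles. Buffer: 20 mM PIPES pH 6.8, 80 mM NaCl, 0.5 mM MgCl2, 1 mM EGTA, 1 mM DTT. Protein at 1.2 mg/mL (about 10 μM tubulin) with 0.6 mM GTP, 1% DMSO, 37 °C.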

The test system of a further series is ASPC1. Put plainly: Antiproliferative activity against human AsPC1 cells after 72 hrs by sulforhodamine staining method. The format is functional. Conditions: ASPC1, 72 h. In short, it runs like this:
(§3)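 Panel of 83 solid-tumour lines plus resting PBMC, run by the DTP NCI sulforhodamine B staining protocol. Compound exposure 72 h, concentrations from 0.0001 to 10 μM. GI50 taken per line; z-scores computed relative to the panel mean GI50.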

The subject of series [2] is K562. Nature of the series: Antiproliferative activity against human K562 cells after 48 hrs by hemocytometric analysis. The format is functional, cell-based. Conditions: K562, 48 h. In short, it runs like this:
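K562 cells in RPMI 1640 with 10% FBS at 37 °C/5% CO2, plated at 2 × 10^5 cells/mL. Compounds in DMSO/methanol 1:1, final vehicle 0.5%. Cells counted in a Neubauer hemocytometer after 48 h and expressed as % of untreated control. Triplicate wells, three experiments; IC50 by nonlinear regression.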

Series [3] is described as follows: Antiproliferative activity against human resting PBMC after 72 hrs by sulforhodamine staining method. The format is cell-based. In short, it runs like this: as §3
Series [4] relates to K562. Put plainly: Cell cycle arrest in human K562 cells assessed as accumulation at G2/M phase at 30 nM after 24 hrs by flow cytometric analysis. The format is functional, cell-based. The method, boiled down: as §2

Take `COc1cc2c(c(OC)c1OC)-c1ccc(OC)c(=O)cc1[C@@H](NC(C)=O)CC2` [COLCHICINE]: the IC50 in the series on COLO 205 was 21 nM; in the series on DLD-1, 89 nM; with BT-549, 23 nM; in the series with NCI-H460 it was 27 nM; in the series with SW480, 30 nM; with SK-OV-3 it was 29 nM. In “cells”, this compound registered an IC50 of 17 nM. In the series on K562 [1], the result was Active. The inhibition result in the series on Potorous tridactylus is “Active”.
Take `CC(=O)O[C@H]1C(=O)[C@@]2(C)[C@H]([C@H](OC(=O)c3ccccc3)[C@]3(O)C[C@H](OC(=O)[C@H](O)[C@@H](NC(=O)c4ccccc4)c4ccccc4)C(C)=C1C3(C)C)[C@]1(OC(C)=O)CO[C@@H]1C[C@@H]2O` [PACLITAXEL]: the IC50 was found to be 5 nM in the series with COLO 205; 50 nM with DLD-1; 6 nM in the series with BT-549; 4 nM in the series on NCI-H460; 11 nM with SW480; 6 nM in the series on SK-OV-3.
As to `COc1ccc(C(=O)N2c3ccccc3Oc3ccc(Cl)cc32)cc1O`, the IC50 with COLO 205 amounted to 2680 nM; at Tubulin, 730 nM; in the series with DLD-1, 230 nM; with BT-549, 320 nM; in the series on NCI-H460, 390 nM; in the series with SW480, 240 nM. In addition, the IC50 in the series on K562 [2] amounted to 80 nM; in the series on SK-OV-3, 170 nM; in the series “cells” it was 27 nM. Moreover, the GI50 with ASPC1 was greater than 10000 nM. Besides, in the series on Potorous tridactylus, the inhibition entry was “Active”. In series [3], the GI50 at 72 h is greater than 10000 nM.
As to `COc1ccc(C(=O)N2c3ccccc3Oc3cc(C#N)ccc32)cc1`, the IC50 was 6 nM in the series with COLO 205; 730 nM against Tubulin; 9 nM in the series on DLD-1; 8 nM in the series with BT-549; 15 nM with NCI-H460; 8 nM in the series on SW480. Besides, the IC50 in the series on K562 [2] was 14 nM; with SK-OV-3, 6 nM; in “cells”, 2 nM. Further, the GI50 in the series on ASPC1 is greater than 10000 nM. Further, the result in the series on K562 [4] and with K562 [1] was Active. In series [3], the GI50 at 72 h is greater than 10000 nM.
As to `COc1ccc(C(=O)N2c3ccccc3Oc3ccccc32)cc1`, the IC50 was found to be 240 nM with COLO 205; 1100 nM against Tubulin; 250 nM in the series on DLD-1; 120 nM in the series with BT-549; 270 nM in the series with NCI-H460; 240 nM in the series on SW480. The IC50 in the series with K562 [2] turned out to be 33 nM; with SK-OV-3, 210 nM; in the series “cells”, 60 nM.
Take `COc1ccc(C(=O)N2c3ccccc3Oc3ccc(Cl)cc32)cc1`: the IC50 in the series with COLO 205 amounted to 430 nM; against Tubulin it was 570 nM; in the series on DLD-1, 540 nM; in the series with BT-549 it was 330 nM; in the series on NCI-H460 it was 680 nM; in the series with SW480, 530 nM. Besides, the IC50 in the series on K562 [2] turned out to be 140 nM; with SK-OV-3, 350 nM; in the series “cells”, 90 nM.
As for `COC(=O)Nc1nc2cc(C(=O)c3cccs3)ccc2[nH]1` [NOCODAZOLE], the IC50 in the series on COLO 205 was determined as 88 nM; in the series with DLD-1 it was 190 nM; with BT-549 it was 69 nM; in the series on NCI-H460 it was 68 nM; in the series with SW480, 120 nM; in the series on SK-OV-3, 80 nM. The IC50 in “cells” was 72 nM.

By IC50 is commonly meant the point on the concentration scale where inhibition reaches its midpoint. A higher IC50 goes with lower potency. Broadly, the GI50 is the concentration at which growth is held to half of that of the control. The low end stands for more potent growth inhibition, the high end for less potent growth inhibition.
